Fewer inactive variants are shown than the library holds. Where only a bound is given, the exact number is not on record here.

The labels stand for the following.
B1: tRNA (parent)
chain: GUUCCGUUGGCGUAAUGGUAACGCGUCUCCCUCCUAAGGAGAAGACUGCGGGUUCGAGUCCCGUACGGAACG

In the series the parent is B1. The series can be described thus: yeast fitness relative to wild type (ratio to wild type); higher = fitter; tRNA-Arg(CCU), competitive growth, 37 C, YPD. A digest of the protocol: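 Variants of the tRNA-Arg(CCU) gene were chemically synthesised with a 3% per-site mutation rate across 69 sites and placed at the native genomic locus in Saccharomyces cerevisiae. Six parallel replicates of the pooled strains were competed in YPD at 37°C for 24 hours, and gene amplicons from the start and end populations were read by 100-nucleotide paired-end sequencing. Darwinian fitness relative to wild type was derived from changes in genotype frequencies. Genotypes required ≥ 100 starting reads, and estimates < 0.5 were set to 0.5.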
In the case of GUUCCGUUGGAGUAAUGGUACCGCGUCUCCCUCCUAAGGAGAAGACUGCGGGUUCGAGUCCCGUACGGAACG [C11A A21C], the yeast fitness amounted to 0.557.

GUUCCGUUGGCGUUAUGGUAACGCGUCUCCCUCUUAAGGUGAAGACUGCCGGUUCGAGUCCCGUACGGAACG [A14U C34U A40U G50C]: the yeast fitness is ≤ 0.5.

In the case of GUUCCGUUGGCGUAAUGGUAACGCGUCACCCUCCUAAGGAGAAGACUGCGGGUUCGAGUCCCGUACGCAACG [U28A G68C], the yeast fitness was 0.707.

As to GUUCGGUUGGCGUAAUGGUAACGCGUCUCCCUCCUAAGGAGAAGACUACGGGUUCCAGUCCCGUGCGGAACG [C5G G48A G56C A65G], the yeast fitness was ≤ 0.5.

Consider GUUCCGUUGGCGUAAUGGUAACGCGUCUCCCUCCUAAGGAGAAGACUACGGGUUCGAGUCCCAUCCGGAACG [G48A G63A A65C], for which the yeast fitness is ≤ 0.5.

As for GUUCCCUCGGCGUAAUGGUAACGCGUCUCCCUUCUAAGGAGAGGACUGCGGGUUCGAAUUCCGUACGGAACG [G6C U8C C33U A43G G58A C60U], the yeast fitness was ≤ 0.5.

Take GUUCCGUUGGCGUGAUGGUAACGCGUCUCCCUCCUAAGGAGAAGAGUGCGGGUUCGAGUCCCGUACGGUACG [A14G C46G A69U]: the yeast fitness came out at 0.861.

As to GUUCCGUUGGCGUAAUGGUAACGCGUCUCCCUCCUAAGGAGAGGUCUACGGGUUCGAGUCCCGUACGGAACG [A43G A45U G48A], the yeast fitness turned out to be 0.658.

With GUUCCGUUGGCGUAAUGGUAACGCGUCUCCCUCCUAAGGAGAAGACUGCGGGGUCGAGUCCCCUACGGCACG [U53G G63C A69C], the yeast fitness was ≤ 0.5.

As to GUUCCGUUGGCGUAAUGGUAUCGCGUCUCCCUCCUUAGGAGAAGUCUGCGGGUUCGAGUCCCGUUCGGAUCG [A21U A36U A45U A65U A70U], the yeast fitness stood at 0.624.

Consider GUGCCGUUGGCGUAAUGGUAACGCGUCCCCCUCCUAAGGAGAAGACUGCGGGUUCGAGUCCCGUACGGAACG [U3G U28C], for which the yeast fitness worked out at 0.888.

GUUCCGUUGGCGUAAUGGUAACGCGUCUCCCUCCUAAGGAGAAGAGUGCGGGUUCGCGUCCCGUACGGCACG [C46G A57C A69C]: the yeast fitness was ≤ 0.5.

For GUUGCGUUGGCGUAAUGGUAACGCGUCUCCCUCCUAAGGAGAAGACUGCGCGUUCGAGUCCCGUACGGAACG [C4G G51C], the yeast fitness stood at 0.647.

Consider GUUCCGUUGGCGUAAUGGUAACGCGUCUCCCUCCUAAGGACAAGACUGCGGGUUAGAGUCCCGUACGGCACG [G41C C55A A69C], for which the yeast fitness came out at 0.529.

With GUUCCGUUGGCGUAAUGGUAACGAGUCUCCCUCCUAAGGAAAAGACUGCGGGUUCGAGUCCCGUACGGAACG [C24A G41A], the yeast fitness came to 0.738.

In the case of GUCCCGUUGGCGUAAUGGUAACGCGUCUCCCUCCUAAGAAGAAGACUGCGGGUUCGAGUCCCGUACUGAACG [U3C G39A G67U], the yeast fitness is ≤ 0.5.

Consider GUACCGUUGGCGUAAUGGUAACGCGUCUCCCUCCUAAGGAGAAGACUGCGAGCUCGAGUCCCGUACGGAACG [U3A G51A U53C], for which the yeast fitness came out at 0.648.

As to GUUCCGUUGGCGUAAUGGUAACGCGUCUCCCUCCAAAGGAGAAGACUGCGGGUUCGAGUGCGGUACGGAACG [U35A C60G C62G], the yeast fitness is ≤ 0.5.

For the variant GUUCCGUUGGCGUAGUGGUAACGCGUCUCCCUCCUAAGGAGAAGACUCCGGGUUCGAGUCCCGUACGGUACG [A15G G48C A69U], the yeast fitness was found to be 0.636.

On to GUUCCGUUGGCGUAAUGGUAACGCGUCUCCAUCCUAAGGAGAAGACUGCGGGUUCGAGUCCCGUACGGCACG [C31A A69C], for which the yeast fitness amounted to 0.949.

For GUUCCGCUGGCGUAAUGGUAACGCGUCUCCCUCCUAGGGAGAAGACUGCGGGUUCGAGUCCCGUACGGAACG [U7C A37G], the yeast fitness amounted to 0.666.

Consider GUUACGUUGGCGUAAUGGUAAUGCGUCUCCCUCCUAAGGAGAAGACUGCGGGUUCGAGUCCCGUACGGAACG [C4A C22U], for which the yeast fitness was determined as 0.789.

GUUCCGUUGGCGUAAUGGUAACGCGUGUCCCUCCUAAGGAGAAGACUCCGGCUUCGAGUCCGGUACGGAACG [C27G G48C G52C C62G]: the yeast fitness was ≤ 0.5.

As for GUUCCGUUGGCGUAAUGGUAACGCGCCUCCCUGCUAAGGAGCAGACUGCGGGUUCGAGUCCCGUACGGAACG [U26C C33G A42C], the yeast fitness worked out at 0.537.

GUUCCGUUGGCGUAAUGGUGACGCGUCUCACUCCUAAGGAGAAGACUGCGGGUUCGAGUCCCGUACGGAACG [A20G C30A]: the yeast fitness was 1.

As to GUUCCGUUGGCAUAAUGGUAACGCGUCUCCCUCCUCAGGAAAAGACUGCGGGCUCGAGUCCCGUACGGAACG [G12A A36C G41A U53C], the yeast fitness is ≤ 0.5.

Turning to GUUCCGUUGGCGUUAUGGAAACGCGUCUCCCUCCUCAGGAGAAGACUGCGGGUUCGAGUCCCAUACGGAACG [A14U U19A A36C G63A], the yeast fitness worked out at 0.586.

On to GUUCCGUUGGCGUAUUGGUAACGCGUCUCCCUCCUAAGGAGAAGACUGCGGGUGCGAGUCCCGUACGGAACG [A15U U54G], for which the yeast fitness worked out at 0.539.

Regarding GUUCCGUUGGCGUUAUGGUAACGCGUCUCCCUCCUAAGGAGAAGACUGCGGGUUCGAGUCCCGUACGGCACG [A14U A69C], the yeast fitness worked out at 0.635.

As for GUUCCGUUGGCGUAAUGGUAUCGCCUCUCCCUCCUAAGGAGAAGACUGCGGGUUCGAGUCCCGUACGGAACG [A21U G25C], the yeast fitness worked out at 1.08.

Consider GUUCCGUUGGCGUAAUGGUAUCGCGUCUCCCUCCUAAGGAGAAGGCUGCGGGUUCGAGUCCGGUACGGAACG [A21U A45G C62G], for which the yeast fitness worked out at 0.996.

Consider GUUCCGUUGGAGUAAUGGUAGCGCGUCUCCCUCUUAGGGAGAAGACUGCGGGUUCGAAUCCCGUACGGAACG [C11A A21G C34U A37G G58A], for which the yeast fitness is ≤ 0.5.

With GAUCCGUUGGUGUAAUGGUAACGCGUCUCCCUCCUAAGGAGAAGACUGCGGGUUCGAGUCCCGUACGGACCG [U2A C11U A70C], the yeast fitness came out at 0.587.

GUUCCGUUGGCGUAAUGGUAACGCGUCUCCCUCCUAAGCAGAAGAAUGCGGGUUCGAGUCCGGUACGGAACG [G39C C46A C62G]: the yeast fitness was ≤ 0.5.

For GUUCCGUUGGCGUAAUGGUAACGGGUCUCCCUGCUAAGGAGAAGACUGCGGGUUUGAGUCCCGUACGGAACG [C24G C33G C55U], the yeast fitness was ≤ 0.5.

With GUUCCGUUGGCGUAAUGGUAACGCGUCUCCCUCCUAAGGAGAAAAUUGCGGGUUCGAGUCCCGUACGGAACG [G44A C46U], the yeast fitness was 0.981.

Regarding GUUCAAAUGGCGUAAUGGUAACGCGUCUCCCUCCUAAGGAGAUAAAUGCGGGUUCGAGUCCCAUACGCGACG [C5A G6A U7A A43U G44A C46A G63A G68C A69G], the yeast fitness is 0.532.

Consider GUUCCGUUGGCGUAAUGGUAACGCGUCUCCCUCCUAACGACAAGACUGCGGGUUCGAGUCUCGUACGGAGCG [G38C G41C C61U A70G], for which the yeast fitness was ≤ 0.5.

Values taken from the RNAGym collection of RNA variant scans (doi:10.1126/science.aae0568).
